This is an account of results in PMC3448846 (European neuropsychopharmacology : the journal of the …, 2012).

One series addresses α1β3γ2 GABAA receptors (Rattus norvegicus, UniProt P18508+P62813). Put plainly: Two electrode voltage clamp, modulation of EC3 GABA current in Xenopus oocytes. It is filed as cell-based.
In a further series the target is α2β3γ2 GABAA receptors (Rattus norvegicus, UniProt P18508+P23576). Described as above. The series is classed as cell-based.
In a further series the target is α3β3γ2 GABAA receptors (Rattus norvegicus, UniProt P18508+P20236). The description is as above. It is filed as cell-based.
Another series deals with α5β3γ2 GABAA receptors (Rattus norvegicus, UniProt P18508+P19969). The description is as above. It is filed as cell-based. The following applies: for % of control current: EC3 GABA, α5β3γ2.
Series [1] deals with spatial learning and memory. Description: Morris water maze. It is filed as in vivo, male Wistar rats. The following applies: for effect on Morris water-maze performance on its own: WYS8 0.2, 1 and 10 mg/kg i.p., β-CCt 5 mg/kg i.p. A digest of the protocol:
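Male Wistar rats, 220–250 g, n=8/group, dosed i.p. in 85% water/14% propylene glycol/1% Tween 80 (sonicated) 20 min before each daily block for 5 acquisition days. Pool 200 cm wide with 23°C water; 15×10 cm platform 2 cm below the surface. Each block had 4 trials (max 120 s, 60 s interval, pseudorandom starts). Per-rat daily means were recorded. The probe trial measured target-region time and peripheral-ring distance.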

Series [2] is described as follows: Quantification in rat brain tissue. The series is classed as in vivo, Wistar rats. The following applies: Wistar, intraperitoneal, 10 mg/kg, total brain concentration, highest behaviorally tested dose.
A further series addresses α1β3γ2 GABAA/BZ site. The following applies: recombinant human receptors; ref Yin et al., 2010; cited from earlier work.
For a further series, the target named is α2β3γ2 GABAA/BZ site. The settings on record: α2 GABAA receptors; ref Yin et al., 2010; cited from earlier work.
The target of a further series is α3β3γ2 GABAA/BZ site. The settings on record: α3 GABAA receptors; ref Yin et al., 2010; cited from earlier work.
Another series has as its target α5β3γ2 GABAA/BZ site. The settings on record: α5 GABAA receptors; ref Yin et al., 2010; cited from earlier work.
The subject of a further series is α1 GABAA receptors. The settings on record: after 7 days of treatment, ref Wu et al., 1995, cited from earlier work.
In series [3] the test system is spatial learning and memory. The following applies: ref Savić et al, 2009, cited from earlier work.
Setting [4] is: WYS8 0.2 and 10 mg/kg + DZP 2 mg/kg i.p.

Structures are written as SMILES. Read-outs that look alike come from different tables or passages of the source.

α1β3γ2 GABAA receptors, sequence (P62813 28-455): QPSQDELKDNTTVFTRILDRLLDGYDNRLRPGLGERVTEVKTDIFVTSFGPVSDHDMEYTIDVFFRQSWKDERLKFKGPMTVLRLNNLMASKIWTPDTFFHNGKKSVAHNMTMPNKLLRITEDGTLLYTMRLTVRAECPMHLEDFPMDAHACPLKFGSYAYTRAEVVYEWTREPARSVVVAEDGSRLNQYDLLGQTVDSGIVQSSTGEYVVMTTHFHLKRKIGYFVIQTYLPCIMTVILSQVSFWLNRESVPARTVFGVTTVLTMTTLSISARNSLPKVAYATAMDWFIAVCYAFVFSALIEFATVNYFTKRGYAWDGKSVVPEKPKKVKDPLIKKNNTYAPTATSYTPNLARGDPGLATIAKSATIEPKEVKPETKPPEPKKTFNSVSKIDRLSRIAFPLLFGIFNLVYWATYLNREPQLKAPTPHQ
α1β3γ2 GABAA receptors, sequence (P63079 26-473 partner): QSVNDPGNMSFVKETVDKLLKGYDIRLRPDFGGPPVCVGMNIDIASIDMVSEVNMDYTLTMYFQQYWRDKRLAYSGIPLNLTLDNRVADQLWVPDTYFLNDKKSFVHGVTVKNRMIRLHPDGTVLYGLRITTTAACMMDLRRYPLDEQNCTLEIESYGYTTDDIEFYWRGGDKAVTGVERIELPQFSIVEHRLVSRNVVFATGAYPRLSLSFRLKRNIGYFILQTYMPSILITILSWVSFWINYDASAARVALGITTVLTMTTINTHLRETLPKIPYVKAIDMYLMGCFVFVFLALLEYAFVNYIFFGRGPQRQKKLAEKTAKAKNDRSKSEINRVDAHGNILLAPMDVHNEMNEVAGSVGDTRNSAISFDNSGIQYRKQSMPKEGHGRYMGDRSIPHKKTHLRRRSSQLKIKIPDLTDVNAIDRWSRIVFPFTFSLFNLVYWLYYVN
α1β3γ2 GABAA receptors, sequence (P18508 39-466): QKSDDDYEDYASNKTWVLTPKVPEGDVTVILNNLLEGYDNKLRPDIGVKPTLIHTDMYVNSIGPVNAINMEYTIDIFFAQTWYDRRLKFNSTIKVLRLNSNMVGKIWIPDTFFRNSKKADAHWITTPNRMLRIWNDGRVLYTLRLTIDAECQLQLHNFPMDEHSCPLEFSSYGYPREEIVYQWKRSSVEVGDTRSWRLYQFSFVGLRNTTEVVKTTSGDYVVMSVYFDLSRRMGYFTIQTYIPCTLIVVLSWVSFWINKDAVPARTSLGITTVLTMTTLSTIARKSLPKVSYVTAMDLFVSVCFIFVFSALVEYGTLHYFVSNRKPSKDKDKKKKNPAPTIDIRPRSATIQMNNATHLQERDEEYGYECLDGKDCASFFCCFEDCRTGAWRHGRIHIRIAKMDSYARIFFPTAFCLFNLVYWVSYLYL
α5β3γ2 GABAA receptors, sequence (P19969 32-464 limits assumed): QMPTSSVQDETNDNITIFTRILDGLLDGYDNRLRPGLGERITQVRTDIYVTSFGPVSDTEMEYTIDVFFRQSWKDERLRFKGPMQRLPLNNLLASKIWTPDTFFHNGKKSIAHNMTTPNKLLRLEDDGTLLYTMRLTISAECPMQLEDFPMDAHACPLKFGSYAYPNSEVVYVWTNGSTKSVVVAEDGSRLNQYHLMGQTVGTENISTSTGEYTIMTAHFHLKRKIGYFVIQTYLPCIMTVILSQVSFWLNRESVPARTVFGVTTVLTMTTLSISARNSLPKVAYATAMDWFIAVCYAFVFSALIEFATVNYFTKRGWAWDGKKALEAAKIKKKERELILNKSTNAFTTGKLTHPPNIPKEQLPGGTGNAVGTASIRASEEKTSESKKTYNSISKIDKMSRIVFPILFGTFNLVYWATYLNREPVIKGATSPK
α5β3γ2 GABAA receptors, sequence (P63079 26-473 partner): as the sequence (P63079 26-473 partner) above
α5β3γ2 GABAA receptors, sequence (P18508 39-466): as the sequence (P18508 39-466) above
α2β3γ2 GABAA receptors, sequence (P23576 29-451): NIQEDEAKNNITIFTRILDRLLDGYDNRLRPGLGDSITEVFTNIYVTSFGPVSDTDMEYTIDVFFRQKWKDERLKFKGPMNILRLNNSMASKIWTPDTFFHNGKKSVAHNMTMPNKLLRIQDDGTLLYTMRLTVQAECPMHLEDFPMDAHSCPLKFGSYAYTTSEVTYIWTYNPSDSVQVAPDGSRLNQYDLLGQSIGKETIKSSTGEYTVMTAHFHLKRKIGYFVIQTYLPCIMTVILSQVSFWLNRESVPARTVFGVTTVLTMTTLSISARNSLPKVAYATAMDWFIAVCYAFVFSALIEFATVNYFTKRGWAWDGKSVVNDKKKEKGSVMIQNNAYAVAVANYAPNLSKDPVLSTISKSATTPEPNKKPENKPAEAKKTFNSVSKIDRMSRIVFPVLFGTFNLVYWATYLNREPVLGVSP
α2β3γ2 GABAA receptors, sequence (P63079 26-473 partner): as the sequence (P63079 26-473 partner) above
α2β3γ2 GABAA receptors, sequence (P18508 39-466): as the sequence (P18508 39-466) above
α3β3γ2 GABAA receptors, sequence (P20236 29-493): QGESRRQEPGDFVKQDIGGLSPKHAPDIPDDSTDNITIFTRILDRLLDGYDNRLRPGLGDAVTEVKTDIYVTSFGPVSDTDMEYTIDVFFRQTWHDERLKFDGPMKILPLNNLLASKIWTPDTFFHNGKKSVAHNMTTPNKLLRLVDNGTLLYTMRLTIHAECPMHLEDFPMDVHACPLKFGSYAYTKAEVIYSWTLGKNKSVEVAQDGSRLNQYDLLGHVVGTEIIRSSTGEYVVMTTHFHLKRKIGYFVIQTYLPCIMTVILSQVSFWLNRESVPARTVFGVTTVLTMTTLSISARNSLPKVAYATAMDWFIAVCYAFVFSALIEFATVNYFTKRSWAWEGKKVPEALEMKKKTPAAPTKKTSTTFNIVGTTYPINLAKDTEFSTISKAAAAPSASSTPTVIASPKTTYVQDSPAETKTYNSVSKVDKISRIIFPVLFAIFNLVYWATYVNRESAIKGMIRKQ
α3β3γ2 GABAA receptors, sequence (P63079 26-473 partner): as the sequence (P63079 26-473 partner) above
α3β3γ2 GABAA receptors, sequence (P18508 39-466): as the sequence (P18508 39-466) above

On to `CN1C(=O)CN=C(c2ccccc2)c2cc(Cl)ccc21` [DZP, diazepam, reference compound], for which the remaining activity at 0.01 µM on α1β3γ2 GABAA receptors (read-out: % of control current) was 136 ± 3%; on α2β3γ2 GABAA receptors (read-out: % of control current), 193 ± 5%; on α3β3γ2 GABAA receptors (read-out: % of control current), 167 ± 8%; on α5β3γ2 GABAA receptors (read-out: % of control current), 160 ± 2%. The “total distance travelled during acquisition” value in series [1] (2 mg/kg i.p., vs solvent-treated controls) is “significantly longer distances than solvent-treated controls during all five days”.
On to `C#Cc1cccc2c1[nH]c1cnc(C(=O)OC(C)(C)C)cc12` [WYS8, 8-ethynyl-β-carboline-3-carboxylate-t-butyl ester], for which the potentiation at α1β3γ2 GABAA receptors (at 100 nM, α1-subtype) is 40%. Besides, at α1β3γ2 GABAA receptors (read-out: % of control current), the remaining activity at 0.01 µM came to 124 ± 3%. Also, the remaining activity at 0.1 µM is 141 ± 5% on α1β3γ2 GABAA receptors (read-out: % of control current), 109 ± 2% on α2β3γ2 GABAA receptors (read-out: % of control current) and 126 ± 7% at α3β3γ2 GABAA receptors (read-out: % of control current). In addition, the “% of control current” value at α2β3γ2 GABAA receptors (10 nM compound, EC3 GABA, α2β3γ2) is recorded as “no significant stimulation”; at α3β3γ2 GABAA receptors (10 nM compound, EC3 GABA, α3β3γ2), “no significant stimulation”; on α5β3γ2 GABAA receptors (10 nM compound) it was “no significant stimulation”; at α5β3γ2 GABAA receptors (100 nM compound) it was “non-significant changes”. Further, the “modulation of EC3 GABA response” value on α5β3γ2 GABAA receptors (1 μM compound, α5 GABAA receptors) is listed as “significant, though relatively small negative modulation”. Further, the concentration at 20 min in series [2] is below 100 nM. Also, the “effect of addition to DZP on DZP's actions in the water maze” value in series [1] (WYS8 0.2, 1 and 10 mg/kg + DZP 2 mg/kg i.p.) is “did not generally affect the BZ’s actions”. Moreover, in series [1] (WYS8 0.2, 1 and 10 mg/kg + β-CCt 5 mg/kg i.p.), the “activity in the water maze when combined with β-CCt” value is given as “devoid of any activity”. Further, the “effect on Morris water-maze performance on its own” value in series [1] is “no substantial effect”. Further, in [1] (setting [4]), the “latency on the fourth day, combination with DZP vs DZP alone” value is “significantly longer latencies than those treated with DZP alone”. Besides, the “total distance on the fourth day, combination with DZP vs DZP alone” value in series [1] (setting [4]) is on record as “significantly longer distances than those treated with DZP alone”. Moreover, on α1β3γ2 GABAA/BZ site, the “binding affinity at α1 GABAA receptors” value is reported as “sub-nanomolar”. The Ki – broadly, a measure of affinity in units of concentration, obtained from inhibition or displacement – was 111 nM on α2β3γ2 GABAA/BZ site, 102 nM on α3β3γ2 GABAA/BZ site and 208 nM at α5β3γ2 GABAA/BZ site.
Regarding `CCN(CC)CCN1C(=O)CN=C(c2ccccc2F)c2cc(Cl)ccc21` [flurazepam], the “decrease of binding of radiolabelled zolpidem” value is given as 23% with α1 GABAA receptors (cerebellum) and 14% in the series with α1 GABAA receptors (hippocampus).
As for `CC(C)(C)OC(=O)c1cc2c(cn1)[nH]c1ccccc12` [β-CCt, t-butyl-β-carboline-3-carboxylate, reference compound], in series [1], the “effect on Morris water-maze performance on its own” value is listed as “no substantial effect”. The “binding affinity at α1 GABAA receptors” value on α1β3γ2 GABAA/BZ site is on record as “sub-nanomolar”. Moreover, the “effect on spatial learning deficits induced by DZP in the water maze” value in [3] (acquisition) was “almost completely abolished”. The “effect on spatial memory deficits induced by DZP, probe trial” value in series [3] is listed as “at least partially prevented”.
